In article PMC9579399 (Clinical and Translational Science, 2022):

System: healthy Chinese male subjects
Assay: Safety evaluation
Format: in vivo, human
Details: n = 49 per group
Summary of the method: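 AEs recorded throughout the study by investigators, including laboratory tests (hematology, biochemistry, urinalysis), vital signs, physical exams, 12-lead ECG and injection site reactions. Subjects with AEs followed until return to normal or baseline. Incidence calculated as subjects with at least one AE divided by total subjects.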

For `CCCCCCCCCCCCCCCC(=O)N[C@@H](CCC(=O)NCCCC[C@H](NC(=O)[C@H](C)NC(=O)[C@H](C)NC(=O)[C@H](CCC(N)=O)NC(=O)CNC(=O)[C@H](CCC(=O)O)NC(=O)[C@H](CC(C)C)NC(=O)[C@H](Cc1ccc(O)cc1)NC(=O)[C@H](CO)NC(=O)[C@H](CO)NC(=O)[C@@H](NC(=O)[C@H](CC(=O)O)NC(=O)[C@H](CO)NC(=O)[C@@H](NC(=O)[C@H](Cc1ccccc1)NC(=O)[C@@H](NC(=O)CNC(=O)[C@H](CCC(=O)O)NC(=O)[C@H](C)NC(=O)[C@@H](N)Cc1cnc[nH]1)[C@@H](C)O)[C@@H](C)O)C(C)C)C(=O)N[C@@H](CCC(=O)O)C(=O)N[C@@H](Cc1ccccc1)C(=O)N[C@H](C(=O)N[C@@H](C)C(=O)N[C@@H](Cc1c[nH]c2ccccc12)C(=O)N[C@@H](CC(C)C)C(=O)N[C@H](C(=O)N[C@@H](CCCNC(=N)N)C(=O)NCC(=O)N[C@@H](CCCNC(=N)N)C(=O)NCC(=O)O)C(C)C)[C@@H](C)CC)C(=O)O` [Victoza, Liraglutide], the “incidence of AEs” value (percentage of subjects with at least one AE) was 32.7%, the “incidence of TRAEs” value (percentage of subjects with at least one TRAE) was 24.5% and the “Number of events (AEs)” value (single 0.6 mg s.c.) was 19. The “Number of events (TRAEs)” value (single 0.6 mg s.c.) was 12.
